For 37 sequences, Tm and folding enthalpy results are on record in the array DNA melting data of Ke et al. (doi:10.1101/2024.01.08.574731).

Data set [1] in a line: melting temperature; fluorescence melt of hairpins on a sequencing array, two-state fit, raised by 9.35 °C to match UV melts. Conditions: sodium 0.088 M. A digest of the protocol: (§1)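 Melting temperature and folding enthalpy were obtained by bootstrapped two-state fitting. Fits used Cy3 fluorescence of library hairpins with annealed Cy3 and quencher oligos on a sequenced MiSeq flow cell, imaged in 50 mM Na-HEPES pH 8.0, 25 mM NaCl in 2.5 °C steps up to 60 °C and normalised to pre-quench Cy3 and control constructs. Four replicates were combined by inverse-variance weighting, and fitted temperatures were raised by 9.35 °C to match UV melts.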

The nature of data set [2]: folding enthalpy; higher = less favourable; fluorescence melt of hairpins on a sequencing array, two-state fit. The conditions noted are these: sodium 0.088 M. In outline:
as §1

For the sequence GCCCAGCGAAAGCTCAGC ((..(((....)))..)), the Tm in data set [1] was found to be 32.6 °C. The folding enthalpy in data set [2] was -8.74 kcal/mol.
For GCCCAGCGAAAGCTCGGC (((.(((....))).))), the Tm in data set [1] was 51.3 °C. For the same sequence, the folding enthalpy in data set [2] was -40.4 kcal/mol.
GCCCAGCGAAAGCTCTGC ((..(((....)))..)): the Tm in data set [1] turned out to be 26.9 °C. Moreover, the folding enthalpy in data set [2] is -6.7 kcal/mol.
Consider GCCCAGCGAAAGCTTTGC ((..(((....)))..)), for which, in data set [1], the Tm came to 37.6 °C. In data set [2], the folding enthalpy is -7.49 kcal/mol.
Consider GCCCATCGAAAGATGGC (((.(((....)))))), for which, in data set [1], the Tm was determined as 56.1 °C. Moreover, the folding enthalpy in data set [2] is -14 kcal/mol.
On to GCCCATGGAAACGTGGGC (((((.(....).))))), for which the Tm in data set [1] amounted to 59 °C. For the same sequence, the folding enthalpy in data set [2] was -38.2 kcal/mol.
Turning to GCCCCACGAAAGTGCGGC (((.(((....))).))), in data set [1], the Tm is 54.3 °C. For the same sequence, in data set [2], the folding enthalpy was -29.6 kcal/mol.
Take GCCCCAGCGAAAGCTGGC (((..(((....)))))): in data set [1], the Tm was found to be 37.9 °C. Moreover, the folding enthalpy in data set [2] is -5.59 kcal/mol.
As to GCCCCAGGAAACTAGGGC ((((.((....)).)))), in data set [1], the Tm amounted to 46.4 °C. Also, in data set [2], the folding enthalpy was -29.1 kcal/mol.
Regarding GCCCCCCCGAAAGGGGGC (((..(((....)))))), in data set [1], the Tm was 65.2 °C. For the same sequence, the folding enthalpy in data set [2] is -11.2 kcal/mol.
With GCCCCCCGAAAGGGAGGC (((.(((....))).))), the Tm in data set [1] is 67 °C. Moreover, the folding enthalpy in data set [2] is -29.8 kcal/mol.
In the case of GCCCCCGAAAGGGAAGGC ((((((....)))..))), the Tm in data set [1] was 55.7 °C. Further, the folding enthalpy in data set [2] is -27 kcal/mol.
With GCCCCCGAAAGGGCCGGC ((((((....)))..))), in data set [1], the Tm came to 54.3 °C. In addition, the folding enthalpy in data set [2] is -16.4 kcal/mol.
Regarding GCCCCCGAAAGGGCGGC ((((((....))).))), in data set [1], the Tm came out at 68.5 °C. Besides, in data set [2], the folding enthalpy was -23.2 kcal/mol.
The like results for GCCCCCGGAAACAGGGGC (((((.(....).))))) were, in that order, 56.7 °C and -35 kcal/mol.
On to GCCCCCGGAAACGGGAGC ((.((((....)))).)), for which the Tm in data set [1] stood at 54.2 °C. In data set [2], the folding enthalpy was -25 kcal/mol.
As to GCCCCGACGAAAGTCGGC (((..(((....)))))), in data set [1], the Tm is 41.1 °C. The folding enthalpy in data set [2] is -4.92 kcal/mol.
As to GCCCCGCGAAAGCCGCGC ((.(.((....)).).)), the Tm in data set [1] amounted to 31.5 °C. Further, the folding enthalpy in data set [2] is -13.7 kcal/mol.
With GCCCCGCGAAAGCGCTGC ((..(((....)))..)), in data set [1], the Tm came out at 31.6 °C. Moreover, the folding enthalpy in data set [2] is -9.38 kcal/mol.
With GCCCCGCGAAAGCTGAGC ((.(.((....)).).)), the Tm in data set [1] was determined as 35 °C. Besides, in data set [2], the folding enthalpy was -10.7 kcal/mol.
With GCCCCGCGAAAGCTTGGC (((..((....))..))), the Tm in data set [1] was 43.1 °C. The folding enthalpy in data set [2] is -19.9 kcal/mol.
Take GCCCCTACGAAAGTAGGC (((..(((....)))))): in data set [1], the Tm is 36.7 °C. The folding enthalpy in data set [2] was -6.61 kcal/mol.
The like results for GCCCCTCCGAAAGGAGGC (((..(((....)))))) were, in that order, 39.8 °C and -5.85 kcal/mol.
On to GCCCGACGAAAGTCCGGC (((.(((....))).))), for which, in data set [1], the Tm is 51.8 °C. Besides, in data set [2], the folding enthalpy is -30.7 kcal/mol.
For the sequence GCCCGCCGAAAGGCGGC (((.(((....)))))), in data set [1], the Tm came to 66.6 °C. In addition, in data set [2], the folding enthalpy was -7.03 kcal/mol.
For GCCCGCGAAAGCGAAGGC ((((((....)))..))), the Tm in data set [1] was 63.3 °C. In data set [2], the folding enthalpy was -24.8 kcal/mol.
With GCCCGCGAAAGCGGAGGC ((((((....)))..))), the Tm in data set [1] was found to be 60 °C. Moreover, the folding enthalpy in data set [2] was -13.7 kcal/mol.
On the same counts, the results for GCCCGGCGAAAGCCACGC ((..(((....)))..)) are 35.9 °C and -8.86 kcal/mol.
For GCCCGGCGAAAGCCTTGC ((..(((....)))..)), the Tm in data set [1] was 35.7 °C. For the same sequence, the folding enthalpy in data set [2] was -8.46 kcal/mol.
For GCCCGGCGAAAGCGGAGC ((.(.((....)).).)), the Tm in data set [1] turned out to be 54.8 °C. Further, the folding enthalpy in data set [2] is -14.8 kcal/mol.
Regarding GCCCGGGCGAAAGCCGGC (((..(((....)))))), the Tm in data set [1] turned out to be 59.5 °C. Further, in data set [2], the folding enthalpy is -12.5 kcal/mol.
In the case of GCCCGTGCGAAAGCAGGC (((..(((....)))))), in data set [1], the Tm turned out to be 52 °C. Further, the folding enthalpy in data set [2] was -12.4 kcal/mol.
With GCCCGTGGAAACATGGGC ((((.((....)).)))), in data set [1], the Tm was found to be 61.2 °C. The folding enthalpy in data set [2] was -46 kcal/mol.
On the same counts, the results for GCCCTACGAAAGTAGGC (((.(((....)))))) are 56.8 °C and -13 kcal/mol.
For GCCCTACGAAAGTATGGC (((.(((....))).))), the Tm in data set [1] turned out to be 49 °C. Also, the folding enthalpy in data set [2] is -34.3 kcal/mol.
The like results for GCCCTCACGAAAGTGGGC (((..(((....)))))) were, in that order, 53.5 °C and -19.4 kcal/mol.
GCCCTCCGAAAGGAAGGC (((.(((....))).))): the Tm in data set [1] worked out at 53 °C. The folding enthalpy in data set [2] was -30.8 kcal/mol.
